Results from ChEMBL document CHEMBL1131580, “Antihyperglycemic activities of cryptolepine analogues: an ethnobotanical lead structure isolated from Cryptolepis sanguinolenta” (1998).

Columns and labels:
Mus musculus [1] = experiment: Mean body weight measured in genetically altered obese diabetic mice(db/db) at 100 mg/kg at 24 hr postdose; format: functional
Procedure, shortened: (§1)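 Obese diabetic C57BL/KS-db/db mice, single dose at t = 0, n = 8 per group (n = 5 for parent compound). Body weight recorded per mouse at 0 and 24 h; food intake reported as g/mouse/day. Vehicle used as negative control, metformin as positive control.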

3T3-L1 [2] = experiment: In vitro glucose transport activity in 3T3-LI adipocytes at 30 uM concentration.; format: functional, Mus musculus
Procedure, shortened: (§2)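 Differentiated 3T3-L1 adipocytes, no added insulin, treated in triplicate for 18 h with compound at 3, 10 or 30 µM. Glucose transport expressed as % (relative to untreated); values are means of triplicate runs, significance by one-tailed independent Student's t-test.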

3T3-L1 [3] = experiment: In vitro glucose transport activity in 3T3-LI adipocytes at 3 uM concentration.; format: functional, Mus musculus; procedure, shortened: as §2
Mus musculus [4] = experiment: Food intake measured in genetically altered obese diabetic mice(db/db) at 100 mg/kg dose; format: functional; procedure, shortened: as §1
Mus musculus [5] = experiment: Change in plasma glucose levels measured in genetically altered obese diabetic mice(db/db) at 100 mg/kg at 3 hr postdose; format: functional
Mus musculus [6] = experiment: Change in plasma glucose levels measured in genetically altered obese diabetic mice(db/db) at 100 mg/kg at 24 hr postdose; format: functional
Mus musculus [7] = experiment: Mean body weight measured in genetically altered obese diabetic mice(db/db) at 100 mg/kg at 0 hr postdose; format: functional; procedure, shortened: as §1
3T3-L1 [8] = experiment: In vitro glucose transport activity in 3T3-LI adipocytes at 10 uM concentration.; format: functional, Mus musculus; procedure, shortened: as §2

Compound | Mean body weight (Mus musculus [1]) [g mouse-1] | Glucose transport (3T3-L1 [2]) [%] | Glucose transport (3T3-L1 [3]) [%] | Food intake (Mus musculus [4]) [g mouse-1 day-1] | Change (Mus musculus [5]) [%] | Change (Mus musculus [6]) [%] | Mean body weight (Mus musculus [7]) [g mouse-1] | Glucose transport (3T3-L1 [8]) [%]
C[n+]1c2ccc(F)cc2cc2[nH]c3ccccc3c21.[Cl-] | 41.9 | 443 | 253 | 0.5 | -42.5 | -34.5 | 43.8 | 360
C[n+]1c2ccccc2c(Cl)c2[nH]c3ccc(-c4ccccc4)cc3c21.[Cl-] | – | 16 | 122 | – | – | – | – | 190
C[n+]1c2ccc(F)cc2c(Sc2ccc(Cl)cc2)c2[nH]c3ccccc3c21.[Cl-] | – | 13 | 128 | – | – | – | – | 154
C[n+]1c2ccc(F)cc2c(Oc2ccccc2)c2[nH]c3ccccc3c21.[Cl-] | 45.2 | 0.39 | 140 | 1.6 | -11.8 | -7.5 | 46.6 | 207
C[n+]1c2ccccc2c(Cl)c2[nH]c3cc(F)ccc3c21.[Cl-] | – | 6 | 107 | – | – | – | – | 159
C[n+]1c2ccccc2c(I)c2[nH]c3c(F)cccc3c21.[Cl-] | 41.4 | 0.1 | 129 | 0.7 | 19.9 | -32.9 | 43.4 | 255
COC(=O)c1c2ccccc2[n+](C)c2c3ccccc3n(C)c12.[I-] | – | 260 | 155 | – | – | – | – | 207
Fc1ccc(C[n+]2c3ccccc3cc3[nH]c4ccccc4c32)cc1.[Cl-] | 39 | 323 | 168 | 3.1 | -36.3 | -9.7 | 40.2 | 248
C[n+]1c2ccc(F)cc2c(-c2ccccc2)c2[nH]c3ccccc3c21.[Cl-] | 40.4 | 116 | 281 | 5.1 | -11.2 | -4.9 | 40.5 | 215
C[n+]1c2ccc(F)cc2c(Nc2ccccc2)c2[nH]c3ccccc3c21.[Cl-] | 44.2 | 0.9 | 325 | 3.2 | -10.5 | -10.7 | 44.8 | 208
COC(=O)c1c2ccccc2[n+](C)c2c1[nH]c1ccccc12.[I-] | – | 371 | 63 | – | – | – | – | 159
C[n+]1c2ccccc2c(Cl)c2sc3ccccc3c21.O=S(=O)([O-])C(F)(F)F | – | 110 | 96 | – | – | – | – | 100
C[n+]1c2ccc(Cl)cc2c(Cl)c2[nH]c3ccccc3c21.[Cl-] | – | 215 | 108 | – | – | – | – | 138
C[n+]1c2ccccc2cc2[n-]c3ccccc3c21.Cl [CRYPTOLEPINE HYDROCHLORIDE] | 39.8 | 359 | 148 | 0.9 | -16.4 | -43.1 | 41 | 305
C[n+]1c2ccccc2cc2[nH]c3ccccc3c21.[I-] [CRYPTOLEPTINE IODIDE] | – | 287 | 134 | – | – | – | – | 163
